Measured values published in ChEMBL document CHEMBL4673343, “Lythrum salicaria Ellagitannins Stimulate IPEC-J2 Cells Monolayer Formation and Inhibit Enteropathogenic Escherichia coli Growth and Adhesion” (J Nat Prod, 2020).
In brackets after ≈: the same amount, converted by molar mass. Activity calls are given as the source filed them. The calls are words filed in the database; no cut-off is given here.

Legend:
IPEC-J2 [1] = test: Induction of porcine IPEC-J2 cells monolayer development assessed as increase in transepithelial electrical resistance at 50 uM after 6 days by voltammetric method; format: functional, cell-based; conditions: Sus scrofa domesticus, time 6.0 day
Escherichia coli [2] = test: Growth inhibition of Escherichia coli 0147:K89:K88 at 20 to 500 uM measured every 5 mins for 24 hrs by turbidometric analysis; format: functional, organism-based; conditions: dose 20-500 µM, time hrs <=24
Summary of the method: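 Compound stocks were made in DMSO and filtered. The turbidimetric assay used double-strength BHI, 20–500 μM, E. coli at final 10^4 CFU/mL, and sealed anaerobic plates at 37 °C. OD690 was read every 5 min over 24 h.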

Escherichia coli [3] = test: Growth inhibition of Escherichia coli DSM 2840 at 20 to 500 uM measured every 5 mins for 24 hrs by turbidometric analysis; format: functional, organism-based; conditions: dose 20-500 µM, time hrs <=24
Summary of the method: (§1)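 Strains were revived from cryostocks and passaged twice daily in BHI with shaking at 37 °C over 2 days. Double-strength BHI plus diluted test stock (compounds in DMSO, 0.22 μm filtered), inoculum at final 10^4 CFU/mL, film-sealed for anaerobic conditions, 37 °C in plate reader. OD690 was read every 5 min for 24 h; lag time came from the lag-exponential method. Three independent experiments were run, each in triplicate.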

Escherichia coli [4] = test: Antibacterial activity against Escherichia coli ATCC 25922; format: functional
Escherichia coli [5] = test: Growth inhibition of Escherichia coli DSM 2840 assessed as doubling time at 50 uM measured every 5 mins for 24 hrs by turbidometric analysis (reference value: 31.6 +/- 0.8 min); format: functional; conditions: time hrs <=24; summary of the method: as §1
Escherichia coli [6] = test: Growth inhibition of Escherichia coli DSM 2840 assessed as doubling time at 20 uM measured every 5 mins for 24 hrs by turbidometric analysis (reference value: 31.6 +/- 0.8 min); format: functional; conditions: time hrs <=24; summary of the method: as §1
Escherichia coli [7] = test: Growth inhibition of Escherichia coli 0147:K89:K88 assessed as lag time at 200 uM measured every 5 mins for 24 hrs by turbidometric analysis (reference value: 300 min); format: functional; conditions: time hrs <=24; summary of the method: as §1
Escherichia coli [8] = test: Growth inhibition of Escherichia coli DSM 2840 assessed as doubling time at 100 uM measured every 5 mins for 24 hrs by turbidometric analysis (reference value: 31.6 +/- 0.8 min); format: functional; conditions: time hrs <=24; summary of the method: as §1
Escherichia coli [9] = test: Growth inhibition of Escherichia coli 0147:K89:K88 assessed as doubling time at 5 uM measured every 5 mins for 24 hrs by turbidometric analysis (reference value: 34.1 +/- 0.5 min); format: functional; conditions: time hrs <=24; summary of the method: as §1
Escherichia coli [10] = test: Growth inhibition of Escherichia coli 0147:K89:K88 assessed as doubling time at 20 uM measured every 5 mins for 24 hrs by turbidometric analysis (reference value: 34.1 +/- 0.5 min); format: functional; conditions: time hrs <=24; summary of the method: as §1
Escherichia coli [11] = test: Growth inhibition of Escherichia coli DSM 2840 assessed as lag time at 500 uM measured every 5 mins for 24 hrs by turbidometric analysis (reference value: 312 min); format: functional; conditions: time hrs <=24; summary of the method: as §1
Escherichia coli [12] = test: Growth inhibition of Escherichia coli DSM 2840 assessed as lag time at 200 uM measured every 5 mins for 24 hrs by turbidometric analysis (reference value: 312 min); format: functional; conditions: time hrs <=24; summary of the method: as §1
Escherichia coli [13] = test: Growth inhibition of Escherichia coli 0147:K89:K88 assessed as lag time at 10 uM measured every 5 mins for 24 hrs by turbidometric analysis (reference value: 300 min); format: functional; conditions: time hrs <=24; summary of the method: as §1
Escherichia coli [14] = test: Antibacterial activity against Escherichia coli; format: functional
Summary of the method: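 Strains: enteropathogenic E. coli O147:K89:K88 (Abbotstown) and non-fimbriated DSM 2840. Both were subcultured in BHI with shaking at 37 °C for 2 days, then inoculated at 10^4 CFU/mL final in BHI microplates. Extract stock was in water and pure compounds in DMSO, tested at 20–2000 μg/mL (extract), with ciprofloxacin as positive control. Plates were sealed for anaerobic conditions at 37 °C, and OD690 was read every 5 min for 24 h. MIC-level wells were plated on BHI agar (48 h). Three independent experiments were run in triplicate.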

Escherichia coli [15] = test: Growth inhibition of Escherichia coli 0147:K89:K88 assessed as doubling time at 200 uM measured every 5 mins for 24 hrs by turbidometric analysis (reference value: 34.1 +/- 0.5 min); format: functional; conditions: time hrs <=24; summary of the method: as §1
Escherichia coli [16] = test: Growth inhibition of Escherichia coli DSM 2840 assessed as lag time at 5 uM measured every 5 mins for 24 hrs by turbidometric analysis (reference value: 312 min); format: functional; conditions: time hrs <=24; summary of the method: as §1
Escherichia coli [17] = test: Growth inhibition of Escherichia coli 0147:K89:K88 assessed as lag time at 20 uM measured every 5 mins for 24 hrs by turbidometric analysis (reference value: 300 min); format: functional; conditions: time hrs <=24; summary of the method: as §1
Escherichia coli [18] = test: Growth inhibition of Escherichia coli 0147:K89:K88 measured every 5 mins for 24 hrs by turbidometric analysis; format: functional; conditions: time hrs <=24; summary of the method: as §1
Escherichia coli [19] = test: Growth inhibition of Escherichia coli DSM 2840 assessed as lag time at 50 uM measured every 5 mins for 24 hrs by turbidometric analysis (reference value: 312 min); format: functional; conditions: time hrs <=24; summary of the method: as §1
Escherichia coli [20] = test: Growth inhibition of Escherichia coli DSM 2840 assessed as lag time at 10 uM measured every 5 mins for 24 hrs by turbidometric analysis (reference value: 312 min); format: functional; conditions: time hrs <=24; summary of the method: as §1
Escherichia coli [21] = test: Growth inhibition of Escherichia coli DSM 2840 assessed as doubling time at 5 uM measured every 5 mins for <=24 hrs by turbidometric analysis (reference value: 31.6 +/- 0.8 min); format: functional; conditions: time hrs <=24; summary of the method: as §1
Escherichia coli [22] = test: Growth inhibition of Escherichia coli 0147:K89:K88 assessed as doubling time at 100 uM measured every 5 mins for 24 hrs by turbidometric analysis (reference value: 34.1 +/- 0.5 min); format: functional; conditions: time hrs <=24; summary of the method: as §1
Escherichia coli [23] = test: Antibacterial activity against Escherichia coli IFO 3972; format: functional
Escherichia coli [24] = test: Growth inhibition of Escherichia coli DSM 2840 assessed as doubling time at 10 uM measured every 5 mins for 24 hrs by turbidometric analysis (reference value: 31.6 +/- 0.8 min); format: functional; conditions: time hrs <=24; summary of the method: as §1
Escherichia coli [25] = test: Antibacterial activity against heat labile toxin gene positive Escherichia coli; format: functional
Escherichia coli [26] = test: Growth inhibition of Escherichia coli 0147:K89:K88 assessed as lag time at 5 uM measured every 5 mins for 24 hrs by turbidometric analysis (reference value: 300 min); format: functional; conditions: time hrs <=24; summary of the method: as §1
Escherichia coli [27] = test: Antibacterial activity against invasive E gene positive Escherichia coli; format: functional
Escherichia coli [28] = test: Growth inhibition of Escherichia coli DSM 2840 assessed as doubling time at 500 uM measured every 5 mins for 24 hrs by turbidometric analysis (reference value: 31.6 +/- 0.8 min); format: functional; conditions: time hrs <=24; summary of the method: as §1
Escherichia coli [29] = test: Growth inhibition of Escherichia coli 0147:K89:K88 assessed as doubling time at 10 uM measured every 5 mins for 24 hrs by turbidometric analysis (reference value: 34.1 +/- 0.5 min); format: functional; conditions: time hrs <=24; summary of the method: as §1
Escherichia coli [30] = test: Growth inhibition of Escherichia coli DSM 2840 assessed as doubling time at 200 uM measured every 5 mins for 24 hrs by turbidometric analysis (reference value: 31.6 +/- 0.8 min); format: functional; conditions: time hrs <=24; summary of the method: as §1
IPEC-J2 [31] = test: Induction of porcine IPEC-J2 cells monolayer development assessed as increase in transepithelial electrical resistance at 20 uM after 6 days by voltammetric method; format: functional, cell-based; conditions: Sus scrofa domesticus, time 6.0 day
Summary of the method: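 IPEC-J2 cells were seeded at 5 × 10^5/insert (0.4 μm PET) and cultured until TEER exceeded 1 kΩ cm2 (day 7). Apical medium was then replaced with 20 μM compound or PBS and renewed at day 10, with basolateral medium changed in parallel. TEER was read with an EVOM2 chopstick electrode at days 10 and 13. Mann–Whitney test versus PBS.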

Escherichia coli [32] = test: Growth inhibition of Escherichia coli 0147:K89:K88 infected in porcine IPEC-J2 cells assessed as inhibition of EPEC adhesion 100 uM preincubated for 24 hrs followed by compound wash subsequently infected with bacteria by CFDA-SE staining based flow cytometric analysis; format: functional; conditions: 0147:K89:K88, IPEC-J2, in Sus scrofa
Summary of the method: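 IPEC-J2 cells were seeded at 10^5/well and grown 7 days. On day 8 they were treated 24 h, then washed twice with warm PBS and given antibiotic-free medium. Infection used CFDA-SE-labelled (1 mM, 120 min, 37 °C) O147:K89:K88 at MOI 100 for 45 min, followed by three PBS washes and trypsinization. Flow cytometry measured MFI over 10 000 events. Mean ± SD of three experiments in triplicate; Dunnett's test versus PBS.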

Escherichia coli [33] = test: Antibacterial activity against Escherichia coli by two-fold serial dilution method; format: functional
Escherichia coli [34] = test: Antibacterial activity against Shiga-like toxin positive Escherichia coli; format: functional
Escherichia coli [35] = test: Growth inhibition of Escherichia coli DSM 2840 assessed as lag time at 20 uM measured every 5 mins for 24 hrs by turbidometric analysis (reference value: 312 min); format: functional; conditions: time hrs <=24; summary of the method: as §1
Escherichia coli [36] = test: Growth inhibition of Escherichia coli DSM 2840 assessed as lag time at 100 uM measured every 5 mins for 24 hrs by turbidometric analysis (reference value: 312 min); format: functional; conditions: time hrs <=24; summary of the method: as §1
Escherichia coli [37] = test: Growth inhibition of Escherichia coli 0147:K89:K88 assessed as doubling time at 50 uM measured every 5 mins for 24 hrs by turbidometric analysis (reference value: 34.1 +/- 0.5 min); format: functional; conditions: time hrs <=24; summary of the method: as §1
Escherichia coli [38] = test: Antibacterial activity against heat stable toxin gene positive Escherichia coli; format: functional
Escherichia coli [39] = test: Growth inhibition of Escherichia coli 0147:K89:K88 assessed as lag time at 100 uM measured every 5 mins for 24 hrs by turbidometric analysis (reference value: 300 min); format: functional; conditions: time hrs <=24; summary of the method: as §1
Escherichia coli [40] = test: Growth inhibition of Escherichia coli 0147:K89:K88 assessed as doubling time at 500 uM measured every 5 mins for 24 hrs by turbidometric analysis (reference value: 34.1 +/- 0.5 min); format: functional; conditions: time hrs <=24; summary of the method: as §1
Escherichia coli [41] = test: Growth inhibition of Escherichia coli 0147:K89:K88 assessed as lag time at 500 uM measured every 5 mins for 24 hrs by turbidometric analysis (reference value: 300 min); format: functional; conditions: time hrs <=24; summary of the method: as §1
Escherichia coli [42] = test: Growth inhibition of Escherichia coli 0147:K89:K88 assessed as lag time at 50 uM measured every 5 mins for 24 hrs by turbidometric analysis (reference value: 300 min); format: functional; conditions: time hrs <=24; summary of the method: as §1

O=c1oc2cc(O)ccc2c2cc(O)c(O)cc12
Activity (IPEC-J2 [1]): inactive | growth inhibition (GI) (Escherichia coli [2]): inactive | growth inhibition (GI) (Escherichia coli [3]): inactive

O=c1oc2cc(O)ccc2c2ccc(O)cc12
Activity (IPEC-J2 [1]): inactive | growth inhibition (GI) (Escherichia coli [2]): inactive | growth inhibition (GI) (Escherichia coli [3]): inactive

O=C1OC[C@H]2OC(=O)c3cc(O)c(O)c(O)c3-c3c(O)c(O)c(O)c4c3C(=O)O[C@H]([C@H]3OC(=O)c5c-4c(O)c(O)c(O)c5[C@H]3O)[C@@H]2OC(=O)c2cc(O)c(O)c(O)c2-c2c1cc(O)c(O)c2O [CASTALAGIN]
MIC (Escherichia coli [4]): 705 µM (≈ 659 µg/mL) | Time (Escherichia coli [5]): 43 min | Time (Escherichia coli [6]): 38.1 min | Time (Escherichia coli [7]): 722 min | Time (Escherichia coli [8]): 42.9 min | Time (Escherichia coli [9]): 36.8 min | Time (Escherichia coli [10]): 45.6 min | Time (Escherichia coli [11]): >1440 min | Time (Escherichia coli [12]): 870 min | Time (Escherichia coli [13]): 310 min | MIC (Escherichia coli [14]): 705 µM (≈ 659 µg/mL) | Time (Escherichia coli [15]): 35.9 min | Time (Escherichia coli [16]): 322 min | Time (Escherichia coli [17]): 380 min | MIC (Escherichia coli [18]): 500 µM (≈ 467 µg/mL) | Time (Escherichia coli [19]): 422 min | Time (Escherichia coli [20]): 320 min | Time (Escherichia coli [21]): 33.4 min | Time (Escherichia coli [22]): 36.6 min | MIC (Escherichia coli [23]): 705 µM (≈ 659 µg/mL) | Time (Escherichia coli [24]): 34.9 min | MIC (Escherichia coli [25]): 705 µM (≈ 659 µg/mL) | Time (Escherichia coli [26]): 317 min | MIC (Escherichia coli [27]): 705 µM (≈ 659 µg/mL) | Time (Escherichia coli [28]): >1440 min | Time (Escherichia coli [29]): 34.3 min | Time (Escherichia coli [30]): 56.8 min | Activity (IPEC-J2 [31]): Active | inhibition at 100 µM (Escherichia coli [32]): 37.7% | MIC (Escherichia coli [33]): 533 µM (≈ 498 µg/mL) | MIC (Escherichia coli [34]): 705 µM (≈ 659 µg/mL) | Time (Escherichia coli [35]): 347 min | Time (Escherichia coli [36]): 515 min | Time (Escherichia coli [37]): 45.3 min | MIC (Escherichia coli [38]): 705 µM (≈ 659 µg/mL) | Time (Escherichia coli [39]): 647 min | Time (Escherichia coli [40]): >1440 min | Time (Escherichia coli [41]): >1440 min | Time (Escherichia coli [42]): 502 min
